In ChEMBL document CHEMBL1123082, “Hashish: synthesis and central nervous system activity of some novel analogues of cannabidiol and oxepin derivatives of delta 9-tetrahydrocannabinol” (1985):
Calls of active or inactive are those of the source.

How the values were obtained:
Mus musculus [1] = assay: Compound was evaluated for the maximum possible effect by tail-flick test in mice at dose 5.0 mg/kg; type: functional
Procedure, shortened: (§1)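 Male ICR mice (22–30 g). Control tail-flick latency to a heat source measured in each mouse. Vehicle or drug then given iv into the tail vein and latency retested 5 min later, with a 10 s cutoff. %MPE = (test − control)/(cutoff − control) × 100. At least six mice per dose.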

Mus musculus [2] = assay: The difference between the preinjection and postinjection (60 min) temperatures in mice was evaluated at a dose 2.5 mg/kg; type: functional
Mus musculus [3] = assay: Compound was evaluated for the percent antagonism by tail-flick test in mice in mice at dose 1.0 mg/kg; type: functional
Procedure, shortened: (§2)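 Male ICR mice (22–30 g). Vehicle or drug given iv 10 min before an iv injection of Δ9-THC (1 mg/kg) or vehicle into the opposite tail vein. Tail-flick measured 5 min after the second injection, with a 10 s cutoff. % antagonism = [1 − (%MPE drug-pretreated / %MPE vehicle-pretreated)] × 100. At least six mice per dose.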

Mus musculus [4] = assay: Compound was evaluated for the percent antagonism by tail-flick test in mice in mice at dose 2.5 mg/kg; type: functional; procedure, shortened: as §2
Mus musculus [5] = assay: Compound was evaluated for the percent antagonism by tail-flick test in mice in mice at dose 5.0 mg/kg; type: functional; procedure, shortened: as §2
Mus musculus [6] = assay: The difference between the preinjection and postinjection (60 min) temperatures in mice was evaluated at a dose 5.0 mg/kg; type: functional
Procedure, shortened: (§3)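 Male ICR mice (22–30 g). Rectal temperature taken by thermistor probe inserted 25 mm just before iv vehicle or drug (0.1 mL/10 g). Mice spent 10 min in activity chambers, then temperature was taken immediately and every 10 min up to 60 min. Value is the change from pre-injection to 60 min post-injection, mean ± SEM, N = 6. Ambient temperature was 21–24 °C.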

Mus musculus [7] = assay: The difference between the preinjection and postinjection (60 min) temperatures in mice was evaluated at a dose 1.0 mg/kg; type: functional; procedure, shortened: as §3
Mus musculus [8] = assay: The difference between the preinjection and postinjection (60 min) temperatures in mice was evaluated at a dose 50 mg/kg; type: functional; procedure, shortened: as §3
Mus musculus [9] = assay: Compound was evaluated for the percent antagonism in tail-flick test in mice at dose 40 mg/kg; type: functional; procedure, shortened: as §2
Mus musculus [10] = assay: Compound was evaluated for the maximum possible effect in tail-flick test in mice at dose 40 mg/kg; type: functional; procedure, shortened: as §1
Mus musculus [11] = assay: The difference between the preinjection and postinjection (60 min) temperatures in mice was evaluated at a dose 40 mg/kg; type: functional; procedure, shortened: as §3
Mus musculus [12] = assay: The difference between the preinjection and postinjection (60 min) temperatures in mice was evaluated at a dose 75 mg/kg; type: functional
Procedure, shortened: (§4)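 Male ICR mice (22–30 g), housed 24 h before testing; rectal temperature by thermistor probe inserted 25 mm, taken just before dosing. Drug or vehicle given iv (0.1 mL/10 g); mice held 10 min in photocell chambers, then temperature read at 10-min intervals to 60 min. Value is pre- minus 60-min post-injection difference, mean ± SEM, N = 6.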

Mus musculus [13] = assay: The difference between the preinjection and postinjection (60 min) temperatures in mice was evaluated at a dose 100 mg/kg; type: functional; procedure, shortened: as §3
Mus musculus [14] = assay: Compound was evaluated for the percent antagonism by tail-flick test in mice in mice at dose 25 mg/kg; type: functional; procedure, shortened: as §2
Mus musculus [15] = assay: Compound was evaluated for the percent antagonism by tail-flick test in mice in mice at dose 10 mg/kg; type: functional; procedure, shortened: as §2
Mus musculus [16] = assay: The difference between the preinjection and postinjection (60 min) temperatures in mice was evaluated at a dose 30 mg/kg; type: functional; procedure, shortened: as §3
Mus musculus [17] = assay: Spontaneous activity in mice at a dose 10 mg/kg; type: functional
Procedure, shortened: (§5)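 Male ICR mice (22–30 g), housed 24 h in the lab before testing. Vehicle or drug given iv (0.1 mL/10 g), then each mouse placed alone in a photocell activity chamber. Beam interruptions counted for 10 min and expressed as percent of vehicle-treated controls. ED50 with 95% confidence limits by Litchfield–Wilcoxon. At least six mice per dose.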

Mus musculus [18] = assay: The difference between the preinjection and postinjection (60 min) temperatures in mice was evaluated at a dose 25 mg/kg; type: functional; procedure, shortened: as §3
Mus musculus [19] = assay: Compound was evaluated for the maximum possible effect by tail-flick test in mice at dose 25 mg/kg; type: functional; procedure, shortened: as §1
Mus musculus [20] = assay: The difference between the preinjection and postinjection (60 min) temperatures in mice was evaluated at a dose 35 mg/kg; type: functional; procedure, shortened: as §3
Mus musculus [21] = assay: Compound was evaluated for the percent antagonism in tail-flick test in mice in mice at dose 10 mg/kg; type: functional; procedure, shortened: as §2
Mus musculus [22] = assay: Compound was evaluated for the maximum possible effect by tail-flick test in mice at dose 20 mg/kg; type: functional; procedure, shortened: as §1
Mus musculus [23] = assay: The difference between the preinjection and postinjection (60 min) temperatures in mice was evaluated at a dose 60 mg/kg; type: functional; procedure, shortened: as §4
Mus musculus [24] = assay: Compound was evaluated for the percent antagonism by tail-flick test in mice in mice at dose 20 mg/kg; type: functional; procedure, shortened: as §2
Mus musculus [25] = assay: The difference between the preinjection and postinjection (60 min) temperatures in mice was evaluated at a dose 10 mg/kg; type: functional; procedure, shortened: as §3
Mus musculus [26] = assay: Spontaneous activity in mice at a dose 10 mg/kg; Not active up to a lethal dose of 60 mg/kg; type: functional, organism-based; procedure, shortened: as §5
Mus musculus [27] = assay: Compound was evaluated for the percent antagonism by tail-flick test in mice at dose 10 mg/kg; type: functional; procedure, shortened: as §2
Mus musculus [28] = assay: The difference between the preinjection and post injection temperatures in vehicle treated mice was evaluated at a dose 3 mg/kg; type: functional; procedure, shortened: as §3
Mus musculus [29] = assay: Compound was evaluated spontaneous activity in vehicle treated mice at a dose 10 mg/kg.; type: functional; procedure, shortened: as §5
Mus musculus [30] = assay: Compound was evaluated spontaneous activity in vehicle treated mice at a dose 30 mg/kg.; type: functional; procedure, shortened: as §5
Mus musculus [31] = assay: The difference between the preinjection and post injection temperatures in vehicle treated mice was evaluated at a dose 10 mg/kg; type: functional; procedure, shortened: as §3
Canis familiaris [32] = assay: Compound was evaluated for overt behavoiur in dogs by behavioral rating score in dog static-ataxia test at a dose 0.5 mg/kg; type: functional, Canis lupus familiaris
Procedure, shortened: (§6)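 Mongrel dogs of either sex (8–12 kg) scored for spontaneous activity, gait, tail tuck, etc. before dosing. Cannabinoid or vehicle then given iv (1 mL/5 kg). Behaviour rated every 5 min on the Walton static-ataxia scale as modified. Sessions of five dogs: vehicle, 0.2 mg/kg Δ9-THC positive control, or one of three other cannabinoid treatments. Score given with number of dogs.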

Mus musculus [33] = assay: Compound was evaluated spontaneous activity in vehicle treated mice at a dose 3 mg/kg.; type: functional; procedure, shortened: as §5
Mus musculus [34] = assay: The difference between the preinjection and post injection temperatures in vehicle treated mice was evaluated at a dose 100 mg/kg; type: functional; procedure, shortened: as §3
Mus musculus [35] = assay: Compound was evaluated spontaneous activity in vehicle treated mice at a dose 1 mg/kg.; type: functional; procedure, shortened: as §5
Mus musculus [36] = assay: The difference between the preinjection and post injection temperatures in vehicle treated mice was evaluated at a dose 30 mg/kg; type: functional; procedure, shortened: as §3
Mus musculus [37] = assay: Compound was evaluated spontaneous activity in vehicle treated mice at a dose 100 mg/kg.; type: functional; procedure, shortened: as §5
Mus musculus [38] = assay: The difference between the preinjection and post injection temperatures in vehicle treated mice was evaluated at a dose 1 mg/kg; type: functional; procedure, shortened: as §3
Mus musculus [39] = assay: Compound was evaluated for the percent antagonism in tail-flick test in mice at a dose 20 mg/kg; type: functional; procedure, shortened: as §2
Mus musculus [40] = assay: Compound was evaluated for the maximum possible effect in tail-flick test in mice at dose 20 mg/kg; type: functional; procedure, shortened: as §1
Mus musculus [41] = assay: The difference between the preinjection and postinjection (60 min) temperatures in mice was evaluated at a dose 5 mg/kg; type: functional; procedure, shortened: as §3
Mus musculus [42] = assay: Compound was evaluated for the maximum possible effect in tail-flick test in mice at dose 0.3 mg/kg; type: functional; procedure, shortened: as §1
Mus musculus [43] = assay: Compound was evaluated for the maximum possible effect in tail-flick test in mice at dose 2.5 mg/kg; type: functional; procedure, shortened: as §1
Mus musculus [44] = assay: The difference between the preinjection and postinjection (60 min) temperatures in mice was evaluated at a dose 7.5 mg/kg; type: functional
Mus musculus [45] = assay: Compound was evaluated for the maximum possible effect in tail-flick test in mice at dose 1 mg/kg; type: functional; procedure, shortened: as §1
Mus musculus [46] = assay: Spontaneous activity in vehicle treated mice at a dose 100 mg/kg.; type: functional; procedure, shortened: as §5
Mus musculus [47] = assay: Spontaneous activity in vehicle treated mice at a dose 30 mg/kg.; type: functional; procedure, shortened: as §5
Mus musculus [48] = assay: The difference between the preinjection and post injection temperatures in vehicle treated mice was evaluated at a dose 2 mg/kg; type: functional; procedure, shortened: as §3
Canis familiaris [49] = assay: Compound was evaluated for overt behavoiur in dogs by behavioral rating score in dog static-ataxia test at a dose 5 mg/kg; type: functional, Canis lupus familiaris; procedure, shortened: as §6
Canis familiaris [50] = assay: Compound was evaluated for overt behavoiur in dogs by behavioral rating score in dog static-ataxia test at a dose 2 mg/kg; type: functional, Canis lupus familiaris; procedure, shortened: as §6

C=C(CNCC)[C@@H]1CCC(C)=CC1c1c(O)cc(CCCCC)cc1O (stereo partly drawn)
MPE (Mus musculus [1]): 7%
Hypothermic effect (Mus musculus [2]): 1.4
Antagonism (Mus musculus [3]): 33%
Antagonism (Mus musculus [4]): 66%
Antagonism (Mus musculus [5]): 67%
Hypothermic effect (Mus musculus [6]): 1
Hypothermic effect (Mus musculus [7]): 1

C=C(C)[C@@H]1CCC(C)=C[C@H]1c1c(O)cc(CCCCC)cc1O [CANNABIDIOL]
Hypothermic effect (Mus musculus [8]): 0.4
Antagonism (Mus musculus [9]): 0%
MPE (Mus musculus [10]): 5%
Hypothermic effect (Mus musculus [11]): 0.5
Hypothermic effect (Mus musculus [12]): 2.1
Hypothermic effect (Mus musculus [13]): 2.5

C=C(CNC(=O)CCCN)[C@@H]1CCC(C)=CC1c1c(O)cc(CCCCC)cc1O (stereo partly drawn)
Antagonism (Mus musculus [14]): 43%
Antagonism (Mus musculus [15]): 14%
Hypothermic effect (Mus musculus [16]): 2
ED50 (Mus musculus [17]): 30 mg/kg
Hypothermic effect (Mus musculus [18]): 1.3
MPE (Mus musculus [19]): 7%
Hypothermic effect (Mus musculus [20]): 2.1

C#CCN(C)CC(=C)[C@@H]1CCC(C)=CC1c1c(OC(C)=O)cc(CCCCC)cc1OC(C)=O (stereo partly drawn)
Antagonism (Mus musculus [21]): 25%
Hypothermic effect (Mus musculus [16]): 1
ED50 (Mus musculus [17]): 13 mg/kg
MPE (Mus musculus [22]): 0%
Hypothermic effect (Mus musculus [23]): 1.5
Antagonism (Mus musculus [24]): 63%
Hypothermic effect (Mus musculus [25]): 0.3

C=C(CN(C(C)C)C(C)C)[C@@H]1CCC(C)=CC1c1c(OC(C)=O)cc(CCCCC)cc1OC(C)=O (stereo partly drawn)
ED50 (Mus musculus [26]): inactive
Hypothermic effect (Mus musculus [16]): 0.9
MPE (Mus musculus [22]): 0%
Antagonism (Mus musculus [24]): 58%
Antagonism (Mus musculus [27]): 0%
Hypothermic effect (Mus musculus [25]): 1

C=C1COc2cc(C(C)C(C)CCCCC)cc(O)c2C2C=C(C)CC[C@@H]12 (stereo partly drawn)
Hypothermic effect (Mus musculus [28]): 0.6
Spontaneous activity (Mus musculus [29]): 71
Spontaneous activity (Mus musculus [30]): 58
Hypothermic effect (Mus musculus [31]): 4.9
Overt behavoiur (Canis familiaris [32]): 0
Spontaneous activity (Mus musculus [33]): 50
Hypothermic effect (Mus musculus [34]): 7.8
Spontaneous activity (Mus musculus [35]): 10
Hypothermic effect (Mus musculus [36]): 5.7
Spontaneous activity (Mus musculus [37]): 82
Hypothermic effect (Mus musculus [38]): 0.4

C=C(CN1CCOCC1)[C@@H]1CCC(C)=CC1c1c(OC(C)=O)cc(CCCCC)cc1OC(C)=O (stereo partly drawn)
Hypothermic effect (Mus musculus [16]): 1.2
ED50 (Mus musculus [17]): 16 mg/kg
Hypothermic effect (Mus musculus [23]): 1.3
Antagonism (Mus musculus [39]): 14%
Hypothermic effect (Mus musculus [25]): 0.9
MPE (Mus musculus [40]): 3%

CCCCCc1cc(O)c2c(c1)OC(C)(C)[C@@H]1CCC(C)=C[C@@H]21 [DRONABINOL]
Hypothermic effect (Mus musculus [41]): 3.6
MPE (Mus musculus [42]): 27%
MPE (Mus musculus [43]): 61%
Hypothermic effect (Mus musculus [2]): 2.6
Hypothermic effect (Mus musculus [44]): 3.8
MPE (Mus musculus [45]): 53%

C=C1COc2cc(CCCCC)cc(O)c2C2C=C(C)CC[C@@H]12 (stereo partly drawn)
Spontaneous activity (Mus musculus [46]): 41
Hypothermic effect (Mus musculus [34]): 0
Spontaneous activity (Mus musculus [47]): 0
Hypothermic effect (Mus musculus [48]): 0.4
Overt behavoiur (Canis familiaris [49]): 0
Hypothermic effect (Mus musculus [36]): 0.1
Overt behavoiur (Canis familiaris [50]): 0
